Source: PubChem BioAssay
Beta2AR agonist: beta2AR agonists driving receptor internalization, primary screen, cell-based, FAP fluorogen, flow cytometry. Beta-2 adrenergic receptor (Homo sapiens), P07550. Am2.2-beta2AR cells. response, % (concentration not given with the values). hit rate 0.43% among 340,000. AID 504454, 2011;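 active = response above a set limit, near 3 SD of response in nonfluorescent compounds, cut at about 42% in these data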
L929 necroptosis: inhibitors of zVAD-triggered necroptosis, primary screen, L929 cells; L929 zVAD necroptosis rescue, ATP luminescence, 24 h; with zVAD 60 µM; AID 1377, 2008; viability rescue, % at 10 µM; hit rate 0.38% among 220,000;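 active = activation, scaled between plate controls, above about 75%, limit read from the data; inactive = activation under that limit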
TNF necrop inh: inhibitors of TNF-alpha triggered necroptosis, primary screen, cell-based, Jurkat FADD-/-, single concentration; Jurkat FADD-/- TNF necroptosis rescue, ATP luminescence, 24 h; 0 = TNF only, 100 = no-TNF cells; activation (protection from cell death), % at 10 µM; hit rate 0.068% among 220,000;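 active = activation, meaning protection from cell death, of at least 50% relative to plate controls; inactive = activation below 50%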;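 note: necroptosis triggered by 40 ng/mL TNF-alpha added together with compound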
Mdm2 ligase inh: MDM2-luciferase reporter signal enhancers, primary screen, MDM2 E3 ligase inhibitor project, cell-based, luminescence, 1536-well; hit rate 0.11% among 210,000; signal enhancement, % at 5 µM; E3 ubiquitin-protein ligase Mdm2 (Homo sapiens), Q00987; cell-based MDM2 ubiquitination luciferase reporter, 2 h; 0 = plate control, 100 = twice control, blank-subtracted;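 active = signal enhancement of 30% or more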;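 note: luminescence tracks abundance of the self-degrading MDM2-luciferase fusion protein; higher signal means inhibition of MDM2 E3 ligase activity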
Target sequence (Q00987 whole entry, looked up, the tested form may be a part): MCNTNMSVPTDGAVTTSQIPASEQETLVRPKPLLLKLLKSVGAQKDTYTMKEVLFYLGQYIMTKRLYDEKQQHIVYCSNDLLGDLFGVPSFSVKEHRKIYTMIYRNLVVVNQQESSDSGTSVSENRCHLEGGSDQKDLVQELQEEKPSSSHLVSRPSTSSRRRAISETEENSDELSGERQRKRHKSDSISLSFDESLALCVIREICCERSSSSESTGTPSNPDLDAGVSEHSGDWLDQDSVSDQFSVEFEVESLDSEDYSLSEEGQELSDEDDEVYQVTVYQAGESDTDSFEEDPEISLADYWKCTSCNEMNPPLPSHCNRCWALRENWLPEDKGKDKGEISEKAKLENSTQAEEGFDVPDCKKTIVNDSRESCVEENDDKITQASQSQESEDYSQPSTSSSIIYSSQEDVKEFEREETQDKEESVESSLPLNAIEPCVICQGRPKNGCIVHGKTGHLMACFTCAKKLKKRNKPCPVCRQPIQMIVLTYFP
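Assay system: stable mammalian line carrying autodegrading MDM2–luciferase fusion reporter; amount: 2000 cells seeded into each well; buffer or medium: DMEM; benchmarks: plate control and blank wells; signal: luciferase luminescence; timing: 2 h compound exposure at 37 °C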
Dynein cargo inh: inhibitors of GR-EGFP nuclear translocation, primary screen, dynein cargo transport inhibitor project, imaging, high-content, 3617.4 mouse cells | test concentration mostly 20 µM; stimulated with dexamethasone, 1 µM; hits give low values | z-score, hits read low | hit rate 0.47% among 220,000 | AID 1381, 2008;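 active = plate z-score of nuclear minus cytoplasmic receptor signal below a set negative limit, without overly bright fluorescence or cell loss, cut at about -3.5 in these data, passing the limit was not always enough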;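 note: z-score of nuclear minus cytoplasmic ring GR-EGFP intensity difference per well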
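Also added – dexamethasone, 1.0 µM final · Buffer or medium – tet-free, stripped-serum medium · Schedule – induction 48 h, compound 1 h, agonist 30 min · Detection – formaldehyde fixation, Hoechst nuclear stain, 10x automated fluorescence imaging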
zVAD necrop conf: inhibitors of zVAD-triggered necroptosis in L929, confirmation, L929 cells, duplicate runs; shares compounds with L929 necroptosis; hit rate 16% among 760; L929 zVAD-induced necroptosis rescue, ATP luminescence, 24 h; activation (protection from necroptosis), % at 10 µM;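 active = mean protection from necroptosis of at least 50% over duplicate tests; inactive = mean protection below 50%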
Numbers stand for hits; i = inactive; nt = no result shown. Sampled rows, rich in hits. Any-hit rate of the full collection: about 0.97%.

SMILES	Beta2AR agonist	L929 necroptosis	TNF necrop inh	Mdm2 ligase inh	Dynein cargo inh	zVAD necrop conf
O=C(COC(=O)CCc1ccccc1)NC12CC3CC(CC(C3)C1)C2	i	i	i	i	i	nt
C/C(=N\OCc1ccc(C#N)cc1)c1cc2ccccc2o1	i	78.4	i	nt	i	i
CCCS(=O)(=O)c1ccc(COC(=O)c2ccc(NC(C)=O)cc2)cc1	i	79.1	i	i	i	i
CC(=O)Nc1ccc(C(=O)CSc2ncn(-c3ccccc3)n2)cc1	i	79.5	i	i	i	i
CC1(C)C(=O)OC(c2ccc([N+](=O)[O-])cc2)C(C)(C)C1=O (stereo unspecified)	i	nt	nt	nt	nt	nt
C#CCOCCOCCOCCNc1nc(N2CCN(C(=O)[C@H]([C@@H](C)CC)n3cc([C@@H](N)Cc4ccc(O)cc4)nn3)CC2)nc(N2CCN(C(=O)[C@H]([C@@H](C)CC)n3cc([C@@H](N)CC(C)C)nn3)CC2)n1	i	i	i	nt	i	nt
COc1ccc(NC(=O)Nc2nnc(C(C)C)s2)cc1	i	95.3	i	i	i	i
COC1(OC)N=C(N)C2(C#N)C(c3ccc(C)cc3)C12C#N (stereo unspecified)	i	i	i	i	i	nt
CCC(=O)Nc1cccc(C(=O)Nc2nccs2)c1	i	85.7	i	i	i	i
O=C(CCCN1C(=O)/C(=C/c2ccccc2Cl)SC1=S)NNC(=O)c1ccc(Cl)cc1Cl	i	i	i	nt	i	nt
CN(Cc1ccccc1)C(=O)CN(C)S(=O)(=O)c1ccc(F)cc1	i	nt	nt	nt	nt	nt
O=Cc1ccc2noc(-c3ccc(F)cc3)c2c1	46.1	81.8	i	i	i	i
Cc1ccccc1NC(=O)C(=Cc1ccc(C(=O)O)cc1)C(=O)Nc1ccccc1C	i	79.2	i	i	i	i
CC(C)c1nnc(NC(=O)CCC(=O)N2CCN(c3ccccc3F)CC2)s1	i	nt	nt	nt	nt	nt
CN1C(=O)S/C(=C/c2cccn2-c2cccc(C(=O)O)c2)C1=O	i	i	i	i	i	nt
Cc1nnsc1SCCNC(=O)Nc1ccc(Cl)cc1	i	78.8	i	i	i	i
O=C(CN(Cc1ccccc1)C(=O)c1csnn1)NCCc1ccccc1	i	nt	nt	nt	nt	nt
O=c1[nH]c2ccccc2nc1-c1ccc(Cl)cc1	i	76.4	i	nt	i	i
CC1(C)CC(=O)C=C(Nc2cc(-c3ccccc3)[nH]n2)C1	i	90.8	i	i	i	i
COC(=O)c1ccccc1CSc1nsc(/C=C/N(C)C)c1C#N	i	nt	nt	nt	nt	nt
CC(C)c1nnc(NC(=O)Cc2ccc(Br)cc2)s1	i	nt	i	i	i	nt
Cc1ccc(S(=O)(=O)/N=C(/NC(=S)Nc2cccc(C)c2)c2ccccc2)cc1	i	i	i	i	i	nt
CN(C)S(=O)(=O)N1CCC(Oc2ccc(C(=O)NCCc3cscn3)cc2)CC1	i	nt	nt	nt	nt	nt
CCOc1ccc(NC(=O)Nc2ccc3nccnc3c2)cc1	i	91.9	i	i	i	i
Cc1ccccc1NC(=O)C1CCC(C)(C(=O)O)C1(C)C (stereo unspecified)	i	i	i	i	i	nt
SMILES	Beta2AR agonist	L929 necroptosis	TNF necrop inh	Mdm2 ligase inh	Dynein cargo inh	zVAD necrop conf
COC(=O)c1ccn(Cc2ccccc2Cl)n1	i	89.9	100.0	i	i	81.3
Cc1ccc(-c2nn(-c3ccccc3)cc2/C=C2\SC(=S)N(CC(=O)O)C2=O)cc1	i	i	i	i	i	nt
O=C(CSc1ncn(-c2ccccc2)n1)Nc1nncs1	i	i	i	i	i	nt
COc1ccc(NC(=O)Nc2ccc(Br)cn2)cc1OC	i	76.7	i	i	i	i
CCCCNC(=O)c1ccc2c(c1)ncn2C1CCCCC1	i	78.6	i	i	i	i
Cc1cc(C)n(-c2nc(NC(C)(C)C)nc(NC(C)(C)C)n2)n1	i	i	i	i	i	nt
CC(C(=O)Nc1nncs1)N1C(=O)C2C3C=CC(C3)C2C1=O (stereo unspecified)	i	78.0	i	i	i	i
Cc1sc2ncnc(N3CCN(S(=O)(=O)c4ccccc4)CC3)c2c1C	i	nt	nt	nt	nt	nt
Cc1cc(C)c(S(=O)(=O)NCCc2cc3ccc(C)c(C)c3[nH]c2=O)c(C)c1	i	nt	nt	nt	nt	nt
C=CCC1(CC=C)CCCN1C(=O)c1cc(COc2cncc(Cl)c2)on1	i	nt	nt	nt	nt	nt
O=C(Nc1ccc(F)cc1)Nc1ccc(N2CCCC2)c(S(=O)(=O)Nc2ccccc2Cl)c1	i	75.9	i	i	i	72.1
CCC(C)c1ccc(OCCn2ccnc2)cc1 (stereo unspecified)	i	i	i	i	i	nt
O=c1c(O)c(-c2ccc3c(c2)OCO3)oc2ccccc12	i	76.9	i	i	i	i
FC(F)(F)c1cnc2c(c1)Nc1ccccc1S2	i	98.3	i	i	i	58.2
COc1ccc(CC(=O)Nc2nnc(C(C)C)s2)cc1	i	81.5	i	i	i	i
c1ccc(Nc2nc3ccccc3[nH]2)nc1	i	75.0	i	i	i	i
CC(=O)Nc1ccc(NC(=O)CSc2ccc(-c3sc(C)nc3C)nn2)cc1	i	nt	nt	nt	nt	nt
NC(=O)NOCc1ccc(Cl)cc1Cl	i	84.3	i	i	i	i
CCCN1C(=O)/C(=C/c2ccc3c(c2)OCO3)NC1=S	i	87.2	i	i	i	90.4
Cc1ccc(S(=O)(=O)NCC(C)n2nc(C)cc2C)cc1 (stereo unspecified)	i	nt	nt	nt	nt	nt
CC(=O)Nc1ccc(Nc2ncc([N+](=O)[O-])c(Nc3ccc(NC(C)=O)cc3)n2)cc1	i	90.3	i	i	i	i
CCOC(=O)c1sc(NC(=S)NC(=O)c2ccc(OC)cc2)nc1C	i	nt	nt	nt	nt	nt
CCCC(=O)Nc1cccc(C(=O)Nc2nccs2)c1	i	97.7	i	i	i	i
CCc1c(C)[nH]c(C(=O)OCc2ccccc2)c1C	i	86.2	i	i	i	i
COc1cccc(N=Nc2c(N)[nH]n3c(=O)cc(-c4ccccc4)nc23)c1	i	i	i	i	i	nt
SMILES	Beta2AR agonist	L929 necroptosis	TNF necrop inh	Mdm2 ligase inh	Dynein cargo inh	zVAD necrop conf
O=C(Cc1ccc(-n2cnnn2)cc1)NC12CC3CC(CC(C3)C1)C2	i	86.0	i	i	i	i
CCC(C)(C)NC(=O)C(c1ccccc1F)N(C(=O)c1ccn[nH]1)c1ccccc1 (stereo unspecified)	i	i	i	i	i	nt
CC(=O)/C=C(\C)Nc1ccc(-c2cnc(-c3ccccc3)o2)cc1	i	95.6	i	i	i	i
CC1CCN(Cc2c(O)ccc3c(=O)c(-c4nc5ccccc5s4)c(N)oc23)CC1	i	i	i	i	i	nt
CCCNC(=O)c1ccc2c(c1)ncn2-c1cc(C)cc(C)c1	i	76.2	i	i	i	i
O=C(Nc1nsc(-c2ccccc2)n1)c1cccs1	i	75.3	i	i	i	i
